Measurements from ChEMBL document CHEMBL1140959, “Inhibition of PDGFR tyrosine kinase activity by a series of novel N-(3-(4-(pyridin-3-yl)-1H-imidazol-2-ylamino)phenyl)amides: a SAR study on the bioisosterism of pyrimidine and imidazole” (Eur J Med Chem, 2008).
Calls of active or inactive are those of the source. The calls are words filed in the database; no cut-off is given here.

Legend:
[1] = molecular target: Platelet-derived growth factor receptor (Mus musculus, UniProt P05622+P26618); assay: Inhibition of PDGFR autophosphorylation in mouse Swiss 3T3 fibroblast by immunoblotting
How it was run: (§1)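 PDGFR autophosphorylation in Swiss 3T3 cells was assayed by a previously described method. IC50 was fitted to a six-concentration curve, with duplicate or triplicate determinations.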

[2] = molecular target: Platelet-derived growth factor receptor (Mus musculus) (UniProt P05622+P26618); assay: Inhibition of PDGFR autophosphorylation in mouse Swiss 3T3 fibroblast up to 10 ug/ml by immunoblotting; how it was run: as §1
[3] = molecular target: Receptor-type tyrosine-protein kinase FLT3 (Homo sapiens) (UniProt P36888); assay: Inhibition of FLT3 autophosphorylation in human EOL1 cells up to 10 ug/ml by immunoblotting; type: cell-based
[4] = system: FLT3 (Homo sapiens); assay: Inhibition of FLT3 autophosphorylation in human EOL-1 cells up to 10 ug/ml by immunoblotting

Receptor-type tyrosine-protein kinase FLT3 (Homo sapiens), sequence (P36888 whole entry): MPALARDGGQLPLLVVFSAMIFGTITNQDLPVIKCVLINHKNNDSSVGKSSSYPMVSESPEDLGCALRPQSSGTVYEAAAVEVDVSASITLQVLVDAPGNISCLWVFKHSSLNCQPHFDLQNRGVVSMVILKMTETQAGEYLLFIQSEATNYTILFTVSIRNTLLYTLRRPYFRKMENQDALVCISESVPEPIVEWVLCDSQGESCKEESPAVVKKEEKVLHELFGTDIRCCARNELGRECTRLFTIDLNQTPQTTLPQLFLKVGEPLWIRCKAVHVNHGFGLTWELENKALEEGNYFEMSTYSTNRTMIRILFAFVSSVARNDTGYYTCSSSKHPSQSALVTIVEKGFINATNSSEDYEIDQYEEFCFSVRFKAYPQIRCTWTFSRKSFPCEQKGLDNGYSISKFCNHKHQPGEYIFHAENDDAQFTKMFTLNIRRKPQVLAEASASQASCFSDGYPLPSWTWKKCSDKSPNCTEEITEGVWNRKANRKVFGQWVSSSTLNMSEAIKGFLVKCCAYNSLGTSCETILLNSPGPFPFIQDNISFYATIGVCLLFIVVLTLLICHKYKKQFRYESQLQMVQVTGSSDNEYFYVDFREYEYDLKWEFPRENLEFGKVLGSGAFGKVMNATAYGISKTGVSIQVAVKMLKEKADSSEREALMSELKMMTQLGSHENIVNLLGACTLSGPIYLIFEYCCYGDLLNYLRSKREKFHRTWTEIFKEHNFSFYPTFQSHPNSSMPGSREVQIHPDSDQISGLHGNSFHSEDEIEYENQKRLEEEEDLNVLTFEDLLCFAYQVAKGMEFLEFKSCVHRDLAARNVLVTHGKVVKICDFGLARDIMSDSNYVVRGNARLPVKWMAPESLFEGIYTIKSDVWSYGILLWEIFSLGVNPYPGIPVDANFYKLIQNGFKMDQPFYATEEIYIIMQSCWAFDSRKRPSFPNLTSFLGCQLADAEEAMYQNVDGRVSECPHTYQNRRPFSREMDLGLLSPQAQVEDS

`CCc1ccc(NC(=O)c2ccccc2)cc1Nc1nc(-c2cccnc2)c[nH]1` was tested, and the IC50 [1] was 4700 nM.

In the case of `Cc1ccc(NC(=O)c2ccc(CN3CCN(C)CC3)cc2)cc1Nc1nc(-c2ccccc2)c[nH]1`, the IC50 [1] is reported as > 10000 nM.

With `CCc1ccc([N+](=O)[O-])cc1Nc1nc(-c2cccnc2)c[nH]1` the Activity [2] was “inactive” and the Activity [3] was “inactive”.

For `Cc1ccc(NC(=O)c2ccccc2C)cc1Nc1nc(-c2cccnc2)c[nH]1`, the IC50 [1] was 600 nM.

In the case of `Cc1ccc(N)cc1Nc1nc(-c2cccnc2)c[nH]1`, the Activity [2] is reported as “inactive” and the Activity [3] is reported as “inactive”.

With `Cc1ccc(NC(=O)c2ccccc2)cc1Nc1nc(-c2ccccc2)c[nH]1` the IC50 [1] was 7100 nM.

`Cc1ccc(N)cc1Nc1nc(-c2ccncc2)c[nH]1` was tested, and the Activity [2] was “inactive” and the Activity [3] was “inactive”.

For `CCCCCCCCCCc1ccc(C(=O)Nc2ccc(C)c(Nc3nc(-c4cccnc4)c[nH]3)c2)cc1`, the IC50 [1] was > 10000 nM, the Activity [2] was “inactive” and the Activity [3] was “inactive”.

`Cc1ccc(NC(=O)c2ccc(N)cc2)cc1Nc1nc(-c2cccnc2)c[nH]1` was tested, and the IC50 [1] was > 30000 nM, the Activity [2] was “inactive” and the Activity [3] was “inactive”.

`Cc1ccc(NC(=O)c2ccccc2)cc1Nc1nccc(-c2cccnc2)n1` gave an IC50 [1] of 100 nM.

With `Cc1ccc(NC(=O)c2ccccc2)cc1Nc1nc(-c2ccncc2)c[nH]1` the IC50 [1] was > 10000 nM.

With `Cc1ccc([N+](=O)[O-])cc1Nc1nc(-c2ccncc2)c[nH]1` the Activity [2] was “inactive” and the Activity [3] was “inactive”.

For `COc1ccc(C(=O)Nc2ccc(C)c(Nc3nc(-c4cccnc4)c[nH]3)c2)cc1`, the IC50 [1] was > 30000 nM, the Activity [2] was “inactive” and the Activity [3] was “inactive”.

`CN1CCN(Cc2ccc(C(=O)Nc3cccc(Nc4nc(-c5cccnc5)c[nH]4)c3)cc2)CC1` showed an IC50 [1] of 6500 nM.

In the case of `Cc1ccc(C(=O)Nc2ccc(C)c(Nc3nc(-c4cccnc4)c[nH]3)c2)cc1`, the IC50 [1] is reported as 200 nM, the Activity [4] is reported as “inactive” and the Activity [3] is reported as “inactive”.

In the case of `CC(=O)Nc1ccc(C)c(Nc2nc(-c3ccccc3)c[nH]2)c1`, the IC50 [1] is reported as > 30000 nM.

In the case of `Cc1ccc(NC(=O)c2ccc(CN3CCN(C)CC3)cc2)cc1Nc1nc(-c2cccnc2)c[nH]1`, the IC50 [1] is reported as > 10000 nM, the Activity [2] is reported as “inactive” and the Activity [3] is reported as “inactive”.

`Cc1ccc(NC(=O)c2ccccc2)cc1Nc1nc(-c2cccnc2)c[nH]1` was tested, and the IC50 [1] was 300 nM, the Activity [4] was “inactive” and the Activity [3] was “inactive”.

With `Cc1cccc(C(=O)Nc2ccc(C)c(Nc3nc(-c4cccnc4)c[nH]3)c2)c1` the IC50 [1] was 2200 nM.

`Cc1ccc([N+](=O)[O-])cc1Nc1nc(-c2ccccc2)c[nH]1` was tested, and the Activity [2] was “inactive” and the Activity [3] was “inactive”.

`CC(=O)Nc1ccc(C)c(Nc2nc(-c3cccnc3)c[nH]2)c1` was tested, and the IC50 [1] was 5900 nM.

In the case of `CCc1ccc(NC(=O)c2ccc(C)cc2)cc1Nc1nc(-c2cccnc2)c[nH]1`, the IC50 [1] is reported as 6500 nM.

`Cc1ccc(NC(=O)c2ccncc2)cc1Nc1nc(-c2cccnc2)c[nH]1` was tested, and the IC50 [1] was 1800 nM, the Activity [4] was “inactive” and the Activity [3] was “inactive”.

With `Nc1cccc(Nc2nc(-c3cccnc3)c[nH]2)c1` the Activity [2] was “inactive” and the Activity [3] was “inactive”.

In the case of `Cc1ccc(NC(=O)c2ccc([N+](=O)[O-])cc2)cc1Nc1nc(-c2cccnc2)c[nH]1`, the IC50 [1] is reported as > 30000 nM, the Activity [2] is reported as “inactive” and the Activity [3] is reported as “inactive”.

`Cc1ccc([N+](=O)[O-])cc1Nc1nc(-c2cccnc2)c[nH]1` was tested, and the Activity [2] was “inactive” and the Activity [3] was “inactive”.

`Cc1ccc(NC(=O)c2ccc(Cl)cc2)cc1Nc1nc(-c2cccnc2)c[nH]1` was tested, and the IC50 [1] was 400 nM, the Activity [4] was “inactive” and the Activity [3] was “inactive”.

In the case of `Cc1ccc(C(=O)Nc2cccc(Nc3nc(-c4cccnc4)c[nH]3)c2)cc1`, the IC50 [1] is reported as 200 nM.

For `CCc1ccc(NC(=O)c2ccccc2C)cc1Nc1nc(-c2cccnc2)c[nH]1`, the IC50 [1] was 1600 nM.

`Cc1cccc(C(=O)Nc2cccc(Nc3nc(-c4cccnc4)c[nH]3)c2)c1` showed an IC50 [1] of 300 nM.

`Cc1ccc(NC(=O)c2ccc(CN3CCN(C)CC3)cc2)cc1Nc1nccc(-c2cccnc2)n1` [IMATINIB] showed an IC50 [1] of 300 nM.

`Cc1ccc(NC(=O)c2ccc(CN3CCN(C)CC3)cc2)cc1Nc1nc(-c2ccncc2)c[nH]1` was tested, and the IC50 [1] was > 10000 nM.

Compound `CC(=O)Nc1ccc(C)c(Nc2nccc(-c3cccnc3)n2)c1` has an IC50 [1] of 50000 nM.

In the case of `Cc1ccccc1C(=O)Nc1cccc(Nc2nc(-c3cccnc3)c[nH]2)c1`, the IC50 [1] is reported as 600 nM.

`CCc1ccc(NC(=O)c2cccc(C)c2)cc1Nc1nc(-c2cccnc2)c[nH]1` was tested, and the IC50 [1] was 300 nM.

With `CCc1ccc(N)cc1Nc1nc(-c2cccnc2)c[nH]1` the Activity [2] was “inactive” and the Activity [3] was “inactive”.

In the case of `Cc1ccc(N)cc1Nc1nc(-c2ccccc2)c[nH]1`, the Activity [2] is reported as “inactive” and the Activity [3] is reported as “inactive”.

For `O=[N+]([O-])c1cccc(Nc2nc(-c3cccnc3)c[nH]2)c1`, the Activity [2] was “inactive” and the Activity [3] was “inactive”.

For `COc1cc(C(=O)Nc2ccc(C)c(Nc3nc(-c4cccnc4)c[nH]3)c2)cc(OC)c1OC`, the IC50 [1] was > 10000 nM, the Activity [2] was “inactive” and the Activity [3] was “inactive”.
